Results reported in ChEMBL document CHEMBL1795276, “Synthesis and biological testing of novel pyridoisothiazolones as histone acetyltransferase inhibitors” (Bioorg Med Chem, 2011).
Calls of active or inactive are those of the source. No cut-off for these calls is given here.

Experiments:
[1] = target: T1, Histone acetyltransferase KAT2B (Homo sapiens, UniProt Q92831); test: Inhibition of histone acetylase activity of human recombinant PCAF expressed in Escherichia coli at 50 uM using biotinylated oligopeptide sequences from histone H3 (1-21) substrate by In-vitro time-resolved fluorescence immunosorbent acetyltransferase assay
In short: (§1)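 His-tagged human PCAF from E. coli (IPTG induction at 18 °C overnight), purified on Ni-NTA and stored at pH 6.0. Enzyme was preincubated with inhibitor in DMSO for 10 min at 30 °C in HAT buffer pH 7.5 (0.1% BSA, 0.8% Triton X-100, 100 mM HEPES). Reaction on 20 pmol/well biotinylated H3 1–21 bound to a streptavidin plate, with 100 µM acetyl-CoA final, 1 h at 30 °C. Detection with anti-acetylhistone H3 antibody, then Eu-labelled secondary antibody; time-resolved fluorescence at 340/615 nm. IC50 from RFU plotted against log concentration.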
Target sequence in this assay (Q92831 whole entry, looked up): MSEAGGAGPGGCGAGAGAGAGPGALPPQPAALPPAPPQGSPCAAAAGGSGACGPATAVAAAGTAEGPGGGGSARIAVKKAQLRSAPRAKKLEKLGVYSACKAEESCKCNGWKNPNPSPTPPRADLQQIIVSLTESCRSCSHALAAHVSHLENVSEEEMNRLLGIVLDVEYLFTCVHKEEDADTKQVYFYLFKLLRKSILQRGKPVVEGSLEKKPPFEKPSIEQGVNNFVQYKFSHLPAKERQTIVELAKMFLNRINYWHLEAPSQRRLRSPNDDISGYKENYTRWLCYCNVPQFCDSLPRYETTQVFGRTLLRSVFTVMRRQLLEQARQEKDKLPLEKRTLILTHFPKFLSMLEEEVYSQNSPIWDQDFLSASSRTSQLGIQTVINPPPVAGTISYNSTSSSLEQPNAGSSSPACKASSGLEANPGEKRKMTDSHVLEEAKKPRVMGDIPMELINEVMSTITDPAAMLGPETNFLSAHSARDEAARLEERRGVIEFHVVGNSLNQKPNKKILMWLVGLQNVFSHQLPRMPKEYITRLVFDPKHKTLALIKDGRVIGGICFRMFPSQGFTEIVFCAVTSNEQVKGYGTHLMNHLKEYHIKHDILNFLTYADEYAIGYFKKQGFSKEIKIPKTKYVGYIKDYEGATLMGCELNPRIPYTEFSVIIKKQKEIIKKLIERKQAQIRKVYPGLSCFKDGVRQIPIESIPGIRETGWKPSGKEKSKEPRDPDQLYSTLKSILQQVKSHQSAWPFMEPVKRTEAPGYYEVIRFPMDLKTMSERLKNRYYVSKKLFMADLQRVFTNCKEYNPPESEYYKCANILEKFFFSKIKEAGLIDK

[2] = target: T1, Histone acetyltransferase KAT2B; test: Inhibition of histone acetylase activity of human recombinant PCAF expressed in Escherichia coli using biotinylated oligopeptide sequences from histone H3 (1-21) substrate by In-vitro time-resolved fluorescence immunosorbent acetyltransferase assay; in short: as §1
Target sequence in this assay (Q92831 whole entry): as the sequence (Q92831 whole entry, looked up) above

[3] = target: T1, Histone acetyltransferase KAT2B; test: Inhibition of histone acetylase activity of human recombinant PCAF expressed in Escherichia coli using biotinylated oligopeptide sequences from histone H4 (2-24) substrate by In-vitro time-resolved fluorescence immunosorbent acetyltransferase assay
In short: (§2)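 E. coli-expressed His-tagged human PCAF, Ni-NTA purified. Preincubated 10 min at 30 °C with inhibitor (DMSO solution) in HEPES 100 mM pH 7.5 with 0.1% BSA and 0.8% Triton X-100. Substrate was 20 pmol/well biotinylated H4 2–24 on streptavidin wells; 100 µM acetyl-CoA final; incubation steps 1 h at 30 °C. Acetylation read with anti-acetyl-lysine primary antibody and Eu-labelled anti-rabbit secondary, by time-resolved fluorescence at 340/615 nm; IC50 from RFU versus log concentration.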
Target sequence in this assay (Q92831 whole entry): as the sequence (Q92831 whole entry, looked up) above

SK-N-SH [4] = test: Growth inhibition of human SK-N-SH cells by CellTiter-96 Aqueous Non-radioactive cell proliferation assay; format: functional
In short: (§3)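 SK-N-SH neuroblastoma cells were grown in low-glucose DMEM with 10% FBS, 2 mM L-glutamine and 1% penicillin-streptomycin, and seeded at 5000/well. Compound or DMSO vehicle was added after 24 h, in triplicate.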

HCT-116 [5] = test: Growth inhibition of human HCT116 cells at 25 uM by CellTiter-96 Aqueous Non-radioactive cell proliferation assay; format: functional; settings: read-out: GI
In short: (§4)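 HCT116 cells were grown in high-glucose DMEM with 10% FBS, 2 mM L-glutamine, 1% non-essential amino acids and penicillin-streptomycin, and seeded at 4000/well. After 24 h, compound or DMSO vehicle was added; triplicates per concentration.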

SK-N-SH [6] = test: Growth inhibition of human SK-N-SH cells at 40 uM by CellTiter-96 Aqueous Non-radioactive cell proliferation assay; format: functional; settings: read-out: GI; in short: as §3
HCT-116 [7] = test: Growth inhibition of human HCT116 cells at 40 uM by CellTiter-96 Aqueous Non-radioactive cell proliferation assay; format: functional; settings: read-out: GI; in short: as §4
MCF7 = test: Growth inhibition of human MCF7 cells by CellTiter-96 Aqueous Non-radioactive cell proliferation assay; format: functional
In short: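 MCF-7 cells were grown in RPMI-1640 with 10% FBS, 2 mM L-glutamine and penicillin-streptomycin, and seeded at 5000/well. Compounds or DMSO were added after 24 h; three replicates per concentration.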

[8] = target: T1, Histone acetyltransferase KAT2B; test: Inhibition of histone acetylase activity of human recombinant PCAF expressed in Escherichia coli at 50 uM using biotinylated oligopeptide sequences from histone H4 (2-24) substrate by In-vitro time-resolved fluorescence immunosorbent acetyltransferase assay; in short: as §2
Target sequence in this assay (Q92831 whole entry, looked up): as above

SK-N-SH [9] = test: Growth inhibition of human SK-N-SH cells at 10 uM by CellTiter-96 Aqueous Non-radioactive cell proliferation assay; format: functional; settings: read-out: GI; in short: as §3
[10] = target: T1, Histone acetyltransferase KAT2B; test: Inhibition of histone acetylase activity of human recombinant PCAF expressed in Escherichia coli at 25 uM using biotinylated oligopeptide sequences from histone H3 (1-21) substrate by In-vitro time-resolved fluorescence immunosorbent acetyltransferase assay; in short: as §1
Target sequence in this assay (Q92831 whole entry, looked up): as above

SK-N-SH [11] = test: Growth inhibition of human SK-N-SH cells at 25 uM by CellTiter-96 Aqueous Non-radioactive cell proliferation assay; format: functional; settings: read-out: GI; in short: as §3
SK-N-SH [12] = test: Growth inhibition of human SK-N-SH cells at 5 to 25 uM incubated for 6 to 72 hrs by CellTiter-96 Aqueous Non-radioactive cell proliferation assay; format: functional, cell-based
In short: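 Time course in SK-N-SH cells (5000/well, low-glucose DMEM with 10% FBS). Compound at 5, 10 or 25 µM was added 24 h after seeding, and growth was followed up to 72 h of incubation by CellTiter 96 AQueous absorbance, relative to DMSO control.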

[13] = target: T1, Histone acetyltransferase KAT2B; test: Inhibition of histone acetylase activity of human recombinant PCAF expressed in Escherichia coli at 10 uM using biotinylated oligopeptide sequences from histone H3 (1-21) substrate by In-vitro time-resolved fluorescence immunosorbent acetyltransferase assay; in short: as §1
Target sequence in this assay (Q92831 whole entry, looked up): as above

[14] = target: T1, Histone acetyltransferase KAT2B; test: Inhibition of histone acetylase activity of human recombinant PCAF expressed in Escherichia coli using biotinylated oligopeptide sequences from histone H3 (1-21) substrate in presence of 1 mmol/L DTT by In-vitro time-resolved fluorescence immunosorbent acetyltransferase assay
Target sequence in this assay (Q92831 whole entry, looked up): as above

[15] = target: T1, Histone acetyltransferase KAT2B; test: Inhibition of histone acetylase activity of human recombinant PCAF expressed in Escherichia coli at 200 uM using biotinylated oligopeptide sequences from histone H4 (2-24) substrate by In-vitro time-resolved fluorescence immunosorbent acetyltransferase assay; in short: as §2
Target sequence in this assay (Q92831 whole entry, looked up): as above

[16] = target: T1, Histone acetyltransferase KAT2B; test: Inhibition of histone acetylase activity of human recombinant PCAF expressed in Escherichia coli at 300 uM using biotinylated oligopeptide sequences from histone H3 (1-21) substrate by In-vitro time-resolved fluorescence immunosorbent acetyltransferase assay; in short: as §1
SK-N-SH [17] = test: Growth inhibition of human SK-N-SH cells at 100 uM by CellTiter-96 Aqueous Non-radioactive cell proliferation assay; format: functional; settings: read-out: GI; in short: as §3
HCT-116 [18] = test: Growth inhibition of human HCT116 cells at 100 uM by CellTiter-96 Aqueous Non-radioactive cell proliferation assay; format: functional; settings: read-out: GI; in short: as §4
HCT-116 [19] = test: Growth inhibition of human HCT116 cells by CellTiter-96 Aqueous Non-radioactive cell proliferation assay; format: functional; in short: as §4
SK-N-SH [20] = test: Growth inhibition of human SK-N-SH cells at 20 uM by CellTiter-96 Aqueous Non-radioactive cell proliferation assay; format: functional; settings: read-out: GI; in short: as §3
HCT-116 [21] = test: Growth inhibition of human HCT116 cells at 20 uM by CellTiter-96 Aqueous Non-radioactive cell proliferation assay; format: functional; settings: read-out: GI; in short: as §4

SMILES | IC50 [2] | GI50 (SK-N-SH [4]) | inhibition of growth at 25 µM (HCT-116 [5]) | also measured
Oc1nsc2ncccc12 |  |  |  | inhibition [1]: 17%
O=c1c2cccnc2sn1-c1ccc(Br)cc1 | 4.43 µM |  |  | 
O=c1c2ccc([N+](=O)[O-])cc2sn1Cc1ccccc1 | 7.66 µM |  |  | IC50 [3]: 51.3 µM
O=c1c2cccnc2sn1Cc1ccc(F)c(F)c1 | 101 µM |  |  | 
Cc1cnc2sn(-c3ccc(Br)cc3)c(=O)c2c1 | 2.99 µM | 21.3 µM | < 5% | 
O=C(Cn1sc2cc(F)ccc2c1=O)Nc1nc(-c2ccccc2)cs1 |  |  |  | inhibition [1]: 21%; inhibition of growth at 40 µM (SK-N-SH [6]): < 5%; inhibition of growth at 40 µM (HCT-116 [7]): < 5%
O=c1c2cc([N+](=O)[O-])cnc2sn1-c1ccc(Br)cc1 | 4.91 µM | 53.5 µM |  | IC50 [3]: 0.86 µM; GI50 (MCF7): 44.2 µM
O=c1c2cccnc2sn1-c1ccccc1 | 7.85 µM |  |  | inhibition [8]: 88%
Cc1ccc(Cn2sc3ncccc3c2=O)cc1 | 27.9 µM |  | 79% | inhibition of growth at 10 µM (SK-N-SH [9]): 31%
O=c1c2cccnc2sn1-c1ccc(Cl)cc1 | 3.53 µM | 16.1 µM | 23% | inhibition [8]: 87%
O=C1/C(=C/c2ccc3c(c2)OCO3)C(=S)SN1Cc1ccco1 |  |  |  | inhibition [10]: < 5%
CCCCc1ccc(-n2sc3ncc(-c4ccccc4)cc3c2=O)cc1 |  |  | 33% | inhibition [10]: 49%; inhibition of growth at 25 µM (SK-N-SH [11]): 55%
O=c1c2cccnc2sn1-c1ccc(F)cc1 | 1.64 µM | 10.3 µM | 28% | IC50 [3]: 0.72 µM; GI50 (MCF7): 37.2 µM; growth inhibition (GI) (SK-N-SH [12]): Dose-dependent effect
O=c1c2cc([N+](=O)[O-])cnc2sn1-c1ccc(Oc2ccccc2)cc1 |  |  | < 10% | inhibition [13]: 48%; inhibition of growth at 25 µM (SK-N-SH [11]): < 5%
O=c1c2cccnc2sn1Cc1ccccc1 | 23 µM |  |  | 
COc1cccc(Cn2sc3ncccc3c2=O)c1 | 22.2 µM |  | 42% | inhibition of growth at 10 µM (SK-N-SH [9]): 26%
Cc1ccc(-n2sc3ncccc3c2=O)cc1 | 4.63 µM | 6.2 µM | 20% | inhibition [8]: 75%
O=c1c2cccnc2[s+]([O-])n1Cc1ccc(Cl)c(Cl)c1 (stereo not given) |  |  |  | inhibition [1]: 11%
O=c1c2ccccc2sn1-c1nc2ccccc2s1 |  |  |  | inhibition [1]: 46%
O=c1c2cccnc2sn1Cc1ccc(C(F)(F)F)cc1 | 130 µM | 0.48 µM | 38% | IC50 [3]: 25.5 µM; GI50 (MCF7): 30.2 µM

SMILES | IC50 [2] | GI50 (SK-N-SH [4]) | inhibition of growth at 25 µM (HCT-116 [5]) | also measured
O=c1c2cccnc2sn1Cc1ccc(F)cc1 | 86.3 µM |  |  | 
COc1cccc(-n2sc3ncccc3c2=O)c1 | 5.03 µM |  |  | 
O=C1c2cccnc2S(=O)(=O)N1Cc1ccc(Cl)c(Cl)c1 |  |  |  | inhibition [1]: 6%
O=c1c2cccnc2sn1Cc1ccc(Cl)cc1 | 17.5 µM |  | 97% | inhibition of growth at 10 µM (SK-N-SH [9]): 20%
O=c1c2cc([N+](=O)[O-])cnc2sn1-c1ccc([N+](=O)[O-])cc1 | 11.8 µM |  |  | IC50 [3]: 15.8 µM
COc1ccc(-n2sc3ncc([N+](=O)[O-])cc3c2=O)cc1 | 3.42 µM |  |  | IC50 [3]: 1.83 µM; inhibition [14]: inactive
C=C(C)C(C(=O)OC)n1scc(NCc2ccccc2)c1=O (stereo not given) |  |  |  | inhibition [15]: 20%; inhibition [16]: 48%
Cc1ccc(-n2sc3cc(F)ccc3c2=O)cc1 | 3.69 µM |  |  | inhibition of growth at 100 µM (SK-N-SH [17]): 35%; inhibition of growth at 100 µM (HCT-116 [18]): 49%
Cc1cc(C)c2c(=O)n(CC(=O)Nc3ccc(F)cc3C)sc2n1 |  | 25.7 µM |  | inhibition [1]: 48%; GI50 (HCT-116 [19]): 22.6 µM
Cc1cc(C)c2c(=O)n(CC(=O)Nc3ccc(Cl)cc3)sc2n1 |  | 22.1 µM |  | inhibition [1]: 38%; GI50 (HCT-116 [19]): 35.8 µM
O=c1c2cccnc2sn1-c1ccc(F)c(F)c1 | 5.9 µM |  |  | 
O=c1ccsn1-c1ccc(Cl)c([N+](=O)[O-])c1 | 4.8 µM | 23.2 µM |  | 
O=c1c2cccnc2sn1Cc1ccc(Cl)c(Cl)c1 | 6.94 µM | 9.53 µM |  | GI50 (HCT-116 [19]): 15.8 µM
O=c1c2cccnc2sn1-c1ccc(Cl)c(Cl)c1 | 4.57 µM |  |  | inhibition [8]: 91%; inhibition of growth at 20 µM (SK-N-SH [20]): 37%; inhibition of growth at 20 µM (HCT-116 [21]): 56%
Cc1cnc2sn(-c3ccc(Oc4ccccc4)cc3)c(=O)c2c1 | 12.9 µM |  | 29% | inhibition of growth at 25 µM (SK-N-SH [11]): 32%
O=c1c2cccnc2sn1-c1ccc([N+](=O)[O-])cc1 | 4.1 µM |  |  | IC50 [3]: 2.99 µM
COc1ccc(-n2sc3ncccc3c2=O)cc1 | 5.71 µM | 19.2 µM | 29% | 
COc1ccc(-n2sc3ncc(C)cc3c2=O)cc1 | 6.51 µM | 12.2 µM | 40% | 
CCCCc1ccc(-n2sc3ncccc3c2=O)cc1 | 15.9 µM | 8.93 µM | 21% | 
Cc1cnc2sn(-c3ccc([N+](=O)[O-])cc3)c(=O)c2c1 | 15.3 µM |  |  | IC50 [3]: 2.72 µM
